In paper PMC4159695 (Molecular Microbiology, 2014):

Key:
[1] = target: T1, N‐terminal PAS domain from XC_2579 (Tk 4, residues 1 to 165) (Xanthomonas campestris pv. campestris, UniProt Q8PA41); assay: Isothermal titration calorimetry of DSF and structural analogues binding to Tk 4; conditions: ITC; for △H: change in enthalpy upon binding; for △S (cal mol^−1 per degree): change in entropy upon binding
T1 sequence (Q8PA41 14-178): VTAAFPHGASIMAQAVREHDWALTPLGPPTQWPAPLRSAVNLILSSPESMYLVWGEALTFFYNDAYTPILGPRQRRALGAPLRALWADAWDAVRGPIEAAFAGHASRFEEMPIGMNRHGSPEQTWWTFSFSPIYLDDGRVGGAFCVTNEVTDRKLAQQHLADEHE
Method in brief: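 His6-tagged XC_2579 PAS domain construct (Tk 4) expressed in E. coli BL21(DE3) with 0.25 mM IPTG at 37°C for 1 h. Purified by Ni2+ affinity; tag cleaved with HRV 3C protease. Heats corrected against buffer control; one-site fit for Kd, ΔH, ΔS. Repeated at least twice.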

[2] = system: PAS domain of Mycobacterium tuberculosis Rv1364c; conditions: ref King‐Scott et al., 2011, cited from earlier work; for binding to PAS domain: in words
[3] = system: Tk2 (XC_2579 amino acid residues 530–955); assay: Isothermal titration calorimetry of DSF binding to truncation Tk 2; set-up: species or system Xanthomonas campestris pv. campestris; conditions: ITC, Tk2, in words
[4] = target: T2, Tk 3 (XC_2579 amino residues 1 to 240) (Xanthomonas campestris pv. campestris, UniProt Q8PA41); assay: Isothermal titration calorimetry of DSF binding to truncation Tk 3; conditions: ITC, Tk 3, in words
T2 sequence (Q8PA41 14-253): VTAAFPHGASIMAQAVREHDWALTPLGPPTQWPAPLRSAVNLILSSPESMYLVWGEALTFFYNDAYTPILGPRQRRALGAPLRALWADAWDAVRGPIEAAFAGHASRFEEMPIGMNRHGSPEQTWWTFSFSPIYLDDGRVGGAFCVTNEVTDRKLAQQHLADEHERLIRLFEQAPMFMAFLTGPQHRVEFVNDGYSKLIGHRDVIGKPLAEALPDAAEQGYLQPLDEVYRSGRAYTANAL

[5] = target: T3, Tk 1 (XC_2579 N‐terminal amino acid residues 1 to 360) (Xanthomonas campestris pv. campestris, UniProt Q8PA41); assay: Isothermal titration calorimetry of DSF binding to truncation Tk 1; conditions: ITC, Tk 1, in words
T3 sequence (Q8PA41 14-373): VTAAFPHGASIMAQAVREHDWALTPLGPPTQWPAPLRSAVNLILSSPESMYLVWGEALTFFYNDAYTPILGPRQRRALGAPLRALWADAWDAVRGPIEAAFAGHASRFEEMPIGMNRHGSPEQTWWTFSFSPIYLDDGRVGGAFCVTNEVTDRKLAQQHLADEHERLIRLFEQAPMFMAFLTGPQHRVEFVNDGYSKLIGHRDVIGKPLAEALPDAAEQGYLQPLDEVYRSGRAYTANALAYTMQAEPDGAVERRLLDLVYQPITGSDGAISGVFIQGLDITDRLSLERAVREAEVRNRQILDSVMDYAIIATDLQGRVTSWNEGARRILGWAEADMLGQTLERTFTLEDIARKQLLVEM

XC_0107 gfp fusion = assay: XC_0107 gfp reporter fusion expression induced by DSF; assay type: cell-based, Xanthomonas campestris; conditions: rpfFC strain carrying reporter; 50 μM synthetic DSF, 14 h
[6] = target: T4, full‐length XC_2579 protein (RpfS) (Xanthomonas campestris pv. campestris, UniProt Q8PA41); assay: Isothermal titration calorimetry of DSF binding to full-length XC_2579
T4 sequence (Q8PA41 14-968): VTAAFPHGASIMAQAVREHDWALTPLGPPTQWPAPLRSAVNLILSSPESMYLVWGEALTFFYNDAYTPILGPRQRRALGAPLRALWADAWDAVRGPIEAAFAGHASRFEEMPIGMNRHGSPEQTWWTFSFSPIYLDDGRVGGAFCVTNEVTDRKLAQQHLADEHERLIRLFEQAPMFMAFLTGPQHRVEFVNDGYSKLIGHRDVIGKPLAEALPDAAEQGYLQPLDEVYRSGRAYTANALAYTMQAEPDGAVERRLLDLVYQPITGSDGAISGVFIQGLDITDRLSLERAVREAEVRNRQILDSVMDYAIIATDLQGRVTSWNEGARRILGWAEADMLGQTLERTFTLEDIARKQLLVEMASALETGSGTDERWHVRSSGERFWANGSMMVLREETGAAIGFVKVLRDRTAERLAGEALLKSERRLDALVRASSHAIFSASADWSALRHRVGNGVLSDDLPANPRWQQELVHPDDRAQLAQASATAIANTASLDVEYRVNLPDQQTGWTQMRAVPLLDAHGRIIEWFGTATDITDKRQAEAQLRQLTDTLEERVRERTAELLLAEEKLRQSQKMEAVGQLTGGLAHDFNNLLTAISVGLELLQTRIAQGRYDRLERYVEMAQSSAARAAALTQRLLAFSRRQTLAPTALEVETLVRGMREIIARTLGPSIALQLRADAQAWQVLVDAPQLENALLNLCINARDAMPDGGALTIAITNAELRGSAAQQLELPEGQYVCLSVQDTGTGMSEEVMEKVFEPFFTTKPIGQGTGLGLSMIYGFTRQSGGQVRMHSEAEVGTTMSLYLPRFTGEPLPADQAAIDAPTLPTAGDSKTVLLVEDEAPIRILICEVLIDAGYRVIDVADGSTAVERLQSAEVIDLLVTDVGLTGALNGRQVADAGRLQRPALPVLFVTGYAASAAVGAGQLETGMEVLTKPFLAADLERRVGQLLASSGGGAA

[7] = Kd (M), Tk 4, higher concentrations of analogues used to estimate Kd

Q: What does the source list for `CCCCCCCCC/C=C\C(=O)O` [cis‐2‐dodecenoic acid (BDSF), cis‐2‐dodecenoic acid]?
A: △H ([1]; Tk 4): -1.21 kcal/mol; △S (cal mol^−1 per degree) ([1]; Tk 4): 58.05 cal mol^−1 per degree; Kd [1, 7]: 7.1e-06 M; Kd ([1]; Kd, Tk 4, PBS buffer at 25°C): 7e-06 M

Q: For `CCCCCCCC/C=C\CCCCCCCC(=O)O` [oleic acid], which “binding to PAS domain” value [2] is on record?
A: bind

Q: With `CCCCCCCCCCCC(=O)O` [Dodecanoic acid] as the molecule, how does the Kd [1, 7] read?
A: 0.0149 M

Q: What about the Kd ([1]; Kd, Tk 4) of the same molecule?
A: > 0.001 M

Q: Which “affinity relative to palmitoleic acid (times lower)” value [2] does the source give for `CCCCCCCCCCCCCCCC(=O)O` [palmitic acid] here?
A: 100 times

Q: With `CC(C)CCCCCCCCCC(=O)O` [11‐methyl‐dodecanoic acid] as the molecule, how does the Kd [1, 7] read?
A: 0.0069 M

Q: What about the Kd ([1]; Kd, Tk 4) of the same molecule?
A: > 0.001 M

Q: Which DSF binding [3] does the source give for `CC(C)CCCCCCC/C=C\C(=O)O` [DSF, cis‐11‐methyl‐2‐dodecenoic acid] here?
A: no binding was detected

Q: What about the DSF binding [4] of the same molecule?
A: High affinity DSF binding

Q: And the DSF binding [5]?
A: bound DSF with high affinity

Q: What about the “expression of GFP (XC_0107 gfp reporter)” value (XC_0107 gfp fusion) of the same molecule?
A: activated

Q: What about the Kd [6] of the same molecule?
A: 1.4 µM

Q: What about the DSF binding ([1]; Tk 4, in words) of the same molecule?
A: High affinity DSF binding

Q: And the “△H” value ([1]; Tk 4)?
A: -1.60 kcal/mol

Q: What about the “△S (cal mol^−1 per degree)” value ([1]; Tk 4) of the same molecule?
A: 59.73 cal mol^−1 per degree

Q: Which “binding to PAS domain” value [2] does the source give for `CCCCCC/C=C\CCCCCCCC(=O)O` [Palmitoleic acid] here?
A: bind

Q: Which results are given for `CC(C)CCCCCCC/C=C/C(=O)O` [trans‐11‐methyl‐2‐dodecenoic acid]?
A: Kd [1, 7]: 0.00113 M; Kd ([1]; Kd, Tk 4): > 0.001 M
